Measured values collected from several papers.
Each line is one published result; the experiments were not run side by side. Values after ≈ are worked out from the molar mass of the structure shown.
Organism: Klebsiella pneumoniae

| SMILES | test | test system | setting | endpoint | value |
| --- | --- | --- | --- | --- | --- |
| COc1cc(C=Nc2cccc(O)c2)ccc1O | microbial growth, disc diffusion | – | 2000 µg/mL, 24 h | inhibition zone | 15.5 mm |
| C[C@H]1COc2c(N3CCN(C)CC3)c(F)cc3c(=O)c(C(=O)O)cn1c23 | microbial killing | ATCC27736 | – | MBC | 0.06 µg/mL (≈ 0.166 µM) |
| C[C@@H](O)[C@H]1C(=O)N2C(C(=O)O)=C(SCCNC=N)C[C@H]12 | microbial growth, broth dilution | – | – | MIC | 0.5 µg/mL (≈ 1.67 µM) |
| Cc1[nH]c(C(=O)Nc2ccc(C(=O)NCC(=O)O)cc2N2CCNCC2)c(Cl)c1Cl.Cl | microbial growth, broth dilution | ATCC700603 | – | MIC | > 32 µg/mL |
| COc1cc(C=Nc2ccc(Cl)cc2Cl)ccc1O | microbial growth, disc diffusion | – | 2000 µg/mL, 24 h | inhibition zone | 15 mm |
| Cc1[nH]c(C(=O)Nc2ccc(C(=O)NCC(=O)O)cc2N2CC[C@@H](N)C2)c(Cl)c1Cl.Cl | microbial growth, broth dilution | ATCC700603 | – | MIC | > 32 µg/mL |
| CC(C)(O/N=C(\C(=O)N[C@@H]1C(=O)N2C(C(=O)[O-])=C(C[n+]3ccccc3)CS[C@H]12)c1csc(N)n1)C(=O)O | microbial growth, broth dilution | – | 20 h, clinical isolate | MIC | > 128 µg/mL |
| CC(C)(C)OC(=O)N1CCN(c2cc(C(=O)NCC(=O)O)ccc2NC(=O)c2cc(Br)c(Br)[nH]2)CC1 | microbial growth, broth dilution | ATCC700603 | – | MIC | > 32 µg/mL |
| COc1cc(C=Nc2ccc([N+](=O)[O-])cc2)ccc1O | microbial growth, disc diffusion | – | 2000 µg/mL, 24 h | inhibition zone | 14.4 mm |
| Cc1[nH]c(C(=O)Nc2ccc(C(=O)NCc3n[nH]c(=O)o3)cc2N2CCN(C(=O)OC(C)(C)C)CC2)c(Cl)c1Cl | microbial growth, broth dilution | ATCC700603 | – | MIC | > 32 µg/mL |
| CC(C)(O/N=C(\C(=O)N[C@@H]1C(=O)N2C(C(=O)[O-])=C(C[n+]3ccccc3)CS[C@H]12)c1csc(N)n1)C(=O)O | microbial growth, disc diffusion | – | 2000 µg/mL, 24 h | inhibition zone | 12 mm |
| C[C@@H](O)[C@H]1C(=O)N2C(C(=O)O)=C(SCCN=CN)C[C@H]12 | microbial growth, broth dilution | – | clinical isolate | MIC90 | 256 µg/mL (≈ 855 µM) |
| CN(C)c1cc(NC(=O)CNC(C)(C)C)c(O)c2c1C[C@H]1C[C@H]3[C@H](N(C)C)C(O)=C(C(N)=O)C(=O)[C@@]3(O)C(O)=C1C2=O | microbial growth, broth dilution | – | – | MIC | 0.5 µg/mL (≈ 0.854 µM) |
